Source: ChEMBL document CHEMBL1148762, “Lysosome and HER3 (ErbB3) selective anticancer agent kahalalide F: semisynthetic modifications and antifungal lead-exploration studies” (J Med Chem, 2007)
≈ marks a conversion by molar mass, not a printed value. Calls of active or inactive are those of the source. No cut-off for these calls is given here.

What was measured:
Fusarium oxysporum [1] = assay: Fungistatic activity against Fusarium oxysporum at 30 uM after 72 hrs by microtiter plate assay; type: functional, organism-based
In short: (§1)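 Conidia come from 7-day potato dextrose agar cultures, filtered and set photometrically (625 nm) to 3 × 10^5 conidia/mL. They are exposed to compound at 30 µM in 96-well microdilution broth at 24 ± 1 °C under a 12 h photoperiod. After 72 h, 20 µL per well is subcultured on drug-free potato dextrose agar at 28 °C for 3 days. No regrowth is scored fungicidal; regrowth is scored fungistatic.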

Fusarium solani [2] = assay: Antimicrobial activity against Fusarium solani at 0.3 uM after 72 hrs by microtiter assay; type: functional
In short: (§2)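 96-well microdilution broth assay with conidia (3 × 10^5 conidia/mL, harvested from 7-day PDA cultures and filtered) against F. oxysporum, F. proliferatum and F. solani at 0.3, 3 and 30 µM. Plates were held at 24 ± 1 °C under a 12 h photoperiod. Growth was read at 620 nm at 24, 48 and 72 h and reported as percent inhibition from mean absorbance with standard error.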

Fusarium proliferatum [3] = assay: Fungistatic activity against Fusarium proliferatum at 30 uM after 72 hrs by microtiter plate assay; type: functional, organism-based; in short: as §1
Fusarium solani [4] = assay: Antimicrobial activity against Fusarium solani at 3 uM after 48 hrs by microtiter assay; type: functional; in short: as §2
Fusarium proliferatum [5] = assay: Antimicrobial activity against Fusarium proliferatum at 0.3 uM after 48 hrs by microtiter assay; type: functional; in short: as §2
Fusarium oxysporum [6] = assay: Antimicrobial activity against Fusarium oxysporum at 0.3 uM after 48 hrs by microtiter assay; type: functional; in short: as §2
Fusarium oxysporum [7] = assay: Antimicrobial activity against Fusarium oxysporum at 3 uM after 72 hrs by microtiter assay; type: functional; in short: as §2
Fusarium oxysporum [8] = assay: Antimicrobial activity against Fusarium oxysporum at 30 uM after 72 hrs by microtiter assay; type: functional; in short: as §2
Fusarium proliferatum [9] = assay: Antimicrobial activity against Fusarium proliferatum at 30 uM after 48 hrs by microtiter assay; type: functional; in short: as §2
Fusarium oxysporum [10] = assay: Antimicrobial activity against Fusarium oxysporum at 3 uM after 48 hrs by microtiter assay; type: functional; in short: as §2
Fusarium solani [11] = assay: Fungistatic activity against Fusarium solani at 30 uM after 72 hrs by microtiter plate assay; type: functional, organism-based; in short: as §1
Fusarium proliferatum [12] = assay: Antimicrobial activity against Fusarium proliferatum at 3 uM after 48 hrs by microtiter assay; type: functional; in short: as §2
Fusarium oxysporum [13] = assay: Antimicrobial activity against Fusarium oxysporum at 0.3 uM after 72 hrs by microtiter assay; type: functional; in short: as §2
Fusarium proliferatum [14] = assay: Antimicrobial activity against Fusarium proliferatum at 0.3 uM after 72 hrs by microtiter assay; type: functional; in short: as §2
Fusarium solani [15] = assay: Antimicrobial activity against Fusarium solani at 30 uM after 72 hrs by microtiter assay; type: functional; in short: as §2
Fusarium proliferatum [16] = assay: Antimicrobial activity against Fusarium proliferatum at 30 uM after 72 hrs by microtiter assay; type: functional; in short: as §2
Fusarium solani [17] = assay: Antimicrobial activity against Fusarium solani at 30 uM after 48 hrs by microtiter assay; type: functional; in short: as §2
Fusarium proliferatum [18] = assay: Antimicrobial activity against Fusarium proliferatum at 3 uM after 72 hrs by microtiter assay; type: functional; in short: as §2
Fusarium solani [19] = assay: Antimicrobial activity against Fusarium solani at 0.3 uM after 48 hrs by microtiter assay; type: functional; in short: as §2
Fusarium oxysporum [20] = assay: Antimicrobial activity against Fusarium oxysporum at 30 uM after 48 hrs by microtiter assay; type: functional; in short: as §2
Fusarium solani [21] = assay: Antimicrobial activity against Fusarium solani at 3 uM after 72 hrs by microtiter assay; type: functional; in short: as §2
[22] = test system: Mycobacterium intracellulare; assay: Antimicrobial activity against Mycobacterium intracellular ATCC 23068; type: functional, organism-based
Staphylococcus aureus = assay: Antimicrobial activity against methicillin-resistant Staphylococcus aureus; type: functional, organism-based
Cryptococcus neoformans = assay: Antimicrobial activity against Cryptococcus neoformans ATCC 90113; type: functional, organism-based
Candida albicans = assay: Antimicrobial activity against Candida albicans ATCC 90028; type: functional, organism-based
[23] = test system: Mycobacterium tuberculosis; assay: Antibacterial activity against Mycobacterium tuberculosis H37Rv at 16 ug/mL by micro plate alamar blue assay; type: functional
In short: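 M. tuberculosis H37Rv ATCC 27294 grown in BACTEC 12B medium; microplate Alamar blue assay (MABA). Primary screen at a single concentration of 16 µg/mL, read as percent inhibition.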

Aspergillus fumigatus = assay: Antimicrobial activity against Aspergillus fumigatus ATCC 90906; type: functional, organism-based
Escherichia coli = assay: Antimicrobial activity against Escherichia coli; type: functional, organism-based
SNB-75 = assay: Cytotoxicity against human SNB75 cells; type: functional
In short: (§3)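 NCI Developmental Therapeutics Program cell panel. GI50 is the concentration that reduces growth of treated cells to half that of untreated controls. TGI is the concentration that completely halts growth.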

PC-3 = assay: Cytotoxicity against human PC3 cells; type: functional; in short: as §3
[24] = test system: Mycobacterium tuberculosis; assay: Antibacterial activity against Mycobacterium tuberculosis H37Rv by micro plate alamar blue assay; type: functional
HT-29 = assay: Cytotoxicity against human HT29 cells; type: functional; in short: as §3
UACC-257 = assay: Cytotoxicity against human UACC257 cells; type: functional; in short: as §3
Leishmania donovani = assay: Antiparasitic activity against Leishmania donovani; type: functional, organism-based
Fusarium solani [25] = assay: Fungicidal activity against Fusarium solani at 30 uM after 72 hrs by microtiter assay; type: functional, organism-based
In short: (§4)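 After 72 h of microtiter broth exposure at 30 µM, 20 µL from each well was plated onto compound-free potato dextrose agar and incubated 3 days at 28 °C. No regrowth was scored fungicidal; regrowth was scored fungistatic.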

HCT-15 = assay: Cytotoxicity against human HCT15 cells; type: functional; in short: as §3
HCC 2998 = assay: Cytotoxicity against human HCC2998 cells; type: functional; in short: as §3
KM12 = assay: Cytotoxicity against human KM12 cells; type: functional; in short: as §3
ACHN = assay: Cytotoxicity against human ACHN cells; type: functional; in short: as §3
Fusarium oxysporum [26] = assay: Fungicidal activity against Fusarium oxysporum at 30 uM after 72 hrs by microtiter plate assay; type: functional, organism-based; in short: as §4
Fusarium proliferatum [27] = assay: Fungicidal activity against Fusarium proliferatum at 30 uM after 72 hrs by microtiter plate assay; type: functional, organism-based; in short: as §4
RPMI-8226 = assay: Cytotoxicity against human RPMI8226 cells; type: functional; in short: as §3
A549 = assay: Cytotoxicity against human A549 cells; type: functional; in short: as §3
SK-OV-3 = assay: Cytotoxicity against human SK-OV3 cells; type: functional; in short: as §3
NCI-H322M = assay: Cytotoxicity against human NCI-H322M cells; type: functional; in short: as §3
Hs-578T = assay: Cytotoxicity against human HS578T cells; type: functional; in short: as §3
Fusarium proliferatum [28] = assay: Antifungal activity against Fusarium proliferatum at 20 ug/mL after 3 days by fluorescence assay; type: functional, organism-based
In short: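 Fusarium proliferatum conidia in potato dextrose broth in a tube with the coumarin (DEAC)-labelled probe at 20 µg/mL, held at 24 ± 1 °C. Hyphae and mycelia were viewed at 4, 8, 16, 24, 48 and 72 h by light and epifluorescence microscopy at 400× and 1000×. Conidia were first checked for autofluorescence.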

CO/C=C(/C(=O)OC)c1ccccc1Oc1cc(Oc2ccccc2C#N)ncn1 [AZOXYSTROBIN]
Activity (Fusarium oxysporum [1]): Active
inhibition at 0.3 µM (Fusarium solani [2]): 11.7%
Activity (Fusarium proliferatum [3]): Active
inhibition at 3 µM (Fusarium solani [4]): 25.3%
inhibition at 0.3 µM (Fusarium proliferatum [5]): 0%
inhibition at 0.3 µM (Fusarium oxysporum [6]): 22.7%
inhibition at 3 µM (Fusarium oxysporum [7]): 7.1%
inhibition at 30 µM (Fusarium oxysporum [8]): 32.9%
inhibition at 30 µM (Fusarium proliferatum [9]): 53%
inhibition at 3 µM (Fusarium oxysporum [10]): 32.3%
Activity (Fusarium solani [11]): Active
inhibition at 3 µM (Fusarium proliferatum [12]): 21.7%
inhibition at 0.3 µM (Fusarium oxysporum [13]): 15.3%
inhibition at 0.3 µM (Fusarium proliferatum [14]): 0%
inhibition at 30 µM (Fusarium solani [15]): 51.7%
inhibition at 30 µM (Fusarium proliferatum [16]): 40.7%
inhibition at 30 µM (Fusarium solani [17]): 62.7%
inhibition at 3 µM (Fusarium proliferatum [18]): 14.8%
inhibition at 0.3 µM (Fusarium solani [19]): 16.6%
inhibition at 30 µM (Fusarium oxysporum [20]): 77.2%
inhibition at 3 µM (Fusarium solani [21]): 15%

CC(C)CCC[C@H]1CC(=O)N[C@H](Cc2c[nH]c3ccccc23)C(=O)N2CCC[C@H]2C(=O)N[C@@H](CCCNC(=N)N)C(=O)O1 [KAHALALIDE D]
IC50 [22]: > 33600 nM
Activity (Staphylococcus aureus): inactive
IC50 (Cryptococcus neoformans): > 33600 nM
IC50 (Candida albicans): > 33600 nM
inhibition at 16 µg/mL [23]: 49%
IC50 (Aspergillus fumigatus): > 33600 nM
Activity (Escherichia coli): inactive

C/C=C(\NC(=O)[C@H](Cc1ccccc1)NC(=O)[C@H](NC(=O)[C@H](NC(=O)[C@H](NC(=O)[C@H](NC(=O)[C@H](CCCN)NC(=O)[C@H]1CCCN1C(=O)[C@@H](NC(=O)[C@H](NC(=O)[C@H](NC(=O)[C@@H](NC(=O)CCCC(C)C)C(C)C)[C@H](C)O)C(C)C)C(C)C)[C@@H](C)CC)[C@@H](C)O)[C@@H](C)CC)C(C)C)C(=O)N[C@H](C(=O)O)C(C)C
Activity (Staphylococcus aureus): inactive
Activity (Escherichia coli): inactive

C/C=C1\NC(=O)[C@H](Cc2ccccc2)NC(=O)[C@@H](C(C)C)NC(=O)[C@@H]([C@H](C)CC)NC(=O)[C@H](NC(=O)[C@H](NC(=O)[C@H](CCCN)NC(=O)[C@H]2CCCN2C(=O)[C@H](NC(=O)[C@@H](NC(=O)[C@@H](NC(=O)[C@H](NC(=O)CCCC(C)C)C(C)C)[C@@H](C)O)C(C)C)C(C)C)[C@H](C)CC)[C@H](C)OC(=O)[C@H](C(C)C)NC1=O [KAHALALIDE F]
inhibition at 0.3 µM (Fusarium solani [2]): 0%
GI50 (SNB-75): 224 nM
TGI (SNB-75): 1900 nM
GI50 (PC-3): 170 nM
TGI (PC-3): 324 nM
MIC [24]: > 16 µg/mL
GI50 (HT-29): 162 nM
TGI (HT-29): 316 nM
GI50 (UACC-257): 1020 nM
TGI (UACC-257): 2820 nM
inhibition at 3 µM (Fusarium solani [4]): 9.9%
IC50 [22]: > 20000 nM
MBC [22]: > 20 µM
MIC [22]: > 20 µM
IC50 (Leishmania donovani): 17 µg/mL (≈ 11.5 µM)
IC90 (Leishmania donovani): 34 µg/mL (≈ 23 µM)
Activity (Fusarium solani [25]): Active
inhibition at 0.3 µM (Fusarium proliferatum [5]): 0%
inhibition at 0.3 µM (Fusarium oxysporum [6]): 0%
inhibition at 3 µM (Fusarium oxysporum [7]): 0%
GI50 (HCT-15): 269 nM
TGI (HCT-15): 741 nM
inhibition at 30 µM (Fusarium oxysporum [8]): 99.6%
inhibition at 30 µM (Fusarium proliferatum [9]): 99.8%
GI50 (HCC 2998): 288 nM
TGI (HCC 2998): 616 nM
inhibition at 3 µM (Fusarium oxysporum [10]): 0%
GI50 (KM12): 182 nM
TGI (KM12): 363 nM
GI50 (ACHN): 1660 nM
TGI (ACHN): 3240 nM
Activity (Fusarium oxysporum [26]): Active
Activity (Fusarium proliferatum [27]): Active
Activity (Staphylococcus aureus): inactive
IC50 (Cryptococcus neoformans): 1530 nM
MFC (Cryptococcus neoformans): 5 µM (≈ 7.39 µg/mL)
MIC (Cryptococcus neoformans): 5 µM (≈ 7.39 µg/mL)
IC50 (Candida albicans): 3020 nM
MFC (Candida albicans): 20 µM (≈ 29.6 µg/mL)
MIC (Candida albicans): 10 µM (≈ 14.8 µg/mL)
GI50 (RPMI-8226): 1740 nM
TGI (RPMI-8226): 6920 nM
inhibition at 3 µM (Fusarium proliferatum [12]): 0%
inhibition at 0.3 µM (Fusarium oxysporum [13]): 0%
inhibition at 16 µg/mL [23]: 67%
GI50 (A549): 135 nM
TGI (A549): 302 nM
IC50 (Aspergillus fumigatus): 3210 nM
MFC (Aspergillus fumigatus): 20 µM (≈ 29.6 µg/mL)
MIC (Aspergillus fumigatus): 10 µM (≈ 14.8 µg/mL)
inhibition at 0.3 µM (Fusarium proliferatum [14]): 0%
inhibition at 30 µM (Fusarium solani [15]): 99.9%
inhibition at 30 µM (Fusarium proliferatum [16]): 100%
inhibition at 30 µM (Fusarium solani [17]): 98.9%
GI50 (SK-OV-3): 191 nM
TGI (SK-OV-3): 355 nM
GI50 (NCI-H322M): 191 nM
TGI (NCI-H322M): 372 nM
inhibition at 3 µM (Fusarium proliferatum [18]): 0%
inhibition at 0.3 µM (Fusarium solani [19]): 0%
GI50 (Hs-578T): 162 nM
TGI (Hs-578T): 479 nM
Activity (Fusarium proliferatum [28]): Active
Activity (Escherichia coli): inactive
inhibition at 30 µM (Fusarium oxysporum [20]): 100%
inhibition at 3 µM (Fusarium solani [21]): 0%
